Screening results (PubChem BioAssay)
RGS4 block = RGS4 inhibitors, primary screen, cell-based, HEK293 M3R inducible RGS4, calcium flux; Regulator of G-protein signaling 4 (Homo sapiens), P49798; Fluo-4 calcium flux; hits give high values; triggered by carbachol at its EC20; B-score at 10 µM; 310,000 tested, 0.45% active;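 active means B-score, a plate-corrected calcium signal, over three deviations above library mean, with baseline fluorescence within five deviations of library mean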;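 further: RGS4 expression induced by doxycycline in cells with stable M3 receptor; B-score is computed from the integrated fluorescence ratio over baseline after carbachol; higher B-score means a larger calcium signal and so more RGS4 inhibition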
Target sequence (P49798 whole entry, looked up): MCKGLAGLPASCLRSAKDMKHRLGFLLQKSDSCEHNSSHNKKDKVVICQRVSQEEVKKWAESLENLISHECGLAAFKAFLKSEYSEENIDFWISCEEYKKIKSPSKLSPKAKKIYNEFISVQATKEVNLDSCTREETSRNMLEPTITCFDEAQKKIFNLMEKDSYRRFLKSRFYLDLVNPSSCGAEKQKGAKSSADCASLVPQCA
MrgX1 agonist = agonists of human MrgX1 receptor, primary screen, HEK293 cells, Fluo-4 calcium flux. Mas-related G-protein coupled receptor member X1 (Homo sapiens), Q96LB2. Fluo-4 calcium fluorescence, agonist mode; hits give high values. B-score at 10 µM. 310,000 tested, 0.44% active;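 active means calcium response B-score plate-corrected fluorescence ratio at least 3 library SD, with starting fluorescence B-score inside 5 SD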
Target sequence (Q96LB2 whole entry, looked up): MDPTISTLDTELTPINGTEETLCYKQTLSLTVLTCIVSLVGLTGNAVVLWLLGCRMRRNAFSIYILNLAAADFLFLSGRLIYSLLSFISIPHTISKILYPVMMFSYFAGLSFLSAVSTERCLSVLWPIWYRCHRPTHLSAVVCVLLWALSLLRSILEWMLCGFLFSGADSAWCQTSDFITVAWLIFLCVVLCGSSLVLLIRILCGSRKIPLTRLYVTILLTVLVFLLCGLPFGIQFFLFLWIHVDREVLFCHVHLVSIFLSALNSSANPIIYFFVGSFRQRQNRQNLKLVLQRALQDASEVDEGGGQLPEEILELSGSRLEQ
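Material: MrgX1-expressing HEK293 cells / Dosing: compound as first of three additions / Incubation: overnight seeding, then 1 h dark dye loading / Signal: Fluo-4 NW calcium fluorescence / Evaluation: B-scored fluorescence response ratio / Benchmarks: positive and negative control wells on each plate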
MrgX1 allo act = positive allosteric modulators of MrgX1, primary screen, HEK293 cells, Fluo-4 calcium flux; Mas-related G-protein coupled receptor member X1 (Homo sapiens), Q96LB2; FDSS; hits give high values; B-score at 10 µM; 310,000 tested, 0.63% active;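 active means plate-corrected calcium response at least 3 library SD above typical, normal starting fluorescence, not activating the receptor alone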;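 further: compound read alongside a low EC10 to EC30 dose of BAM8-22 agonist; peak minus trough fluorescence over baseline measured at the second addition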
MrgX1 antagonist = antagonists of human MrgX1 receptor, primary screen, HEK293 cells, Fluo-4 calcium flux. BAM8-22 antagonism; hits give low values. B-score at 10 µM. 310,000 tested, 1.3% active;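 active means calcium-response B-score plate-corrected more than 3 library SD below zero, starting fluorescence within 5 deviations, no agonist response on first addition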;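 further: peak minus trough fluorescence over baseline after final BAM8-22 challenge near maximal dose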
RGS4 pot = RGS4 potentiators or activators, primary screen, cell-based, HEK293 M3R inducible RGS4, calcium flux | carbachol calcium flux Fluo4; hits give low values | B-score at 10 µM | 310,000 tested, 0.92% active;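 active means B-score of the integrated calcium signal more than 4 SD below the library mean, with starting fluorescence not abnormally high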;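 further: negative B-score means reduced calcium response which marks RGS4 activation or potentiation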
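System: HEK293 FlpIn-TREx cells, stable M3R, doxycycline-inducible RGS4. Timing: overnight RGS4 induction, 30 min dye load 37 °C, 20 min compound RT. Also added: carbachol, ECmax concentration. Measured by: Fluo4 fluorescence kinetic imaging of calcium. Evaluation: integrated calcium ratio converted to B score.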
RGS4 inh valid = enhanced carbachol calcium response, M3R/RGS4 cells, RGS4 inhibitor project, cell-based, validation screen, HEK293 M3R/RGS4, calcium flux; 1,700 tested, 65% active; shares compounds with RGS4 block; AID 492999, 2010; carbachol calcium Fluo-4 fluorescence; carbachol added at its EC20; 0 = buffer wells, 100 = carbachol control; calcium response, % at 10 µM;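 active means duplicate-averaged calcium response above the buffer-only control mean plus 5 SD of those controls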;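 further: integrated fluorescence ratio F max minus min over baseline F0; higher response in RGS4-induced cells means RGS4 inhibition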
RGS4 uninduced = carbachol calcium response in non-induced M3R cells, confirmation, counter-screen for RGS4 inhibitor project, cell-based, HEK293 M3R; shares compounds with RGS4 block; carbachol calcium Fluo-4; submaximal (EC20) carbachol stimulus; buffer wells 0%, carbachol control wells 100%; activity (percent), % at 10 µM; 1,900 tested, 20% active; call rule not given here;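 further: RGS4 induction absent so cells express M3R without RGS4; higher means more calcium signal and flags a non-specific hit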
M3R basal Ca ctr = second RGS4 inhibitor counter-screen in uninduced cells lacking carbachol | shares compounds with RGS4 block | HEK293 M3R/RGS4 non-induced, Fluo-4 calcium, no carbachol; normalised: buffer wells 0%, carbachol wells 100% | calcium response (agonist-mode artifact), % at 10 µM | 1,900 tested, 22% active | AID 493001;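 active means duplicate-averaged calcium rise in uninduced cells above buffer wells' mean plus 5 SD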
A number is an active result; i = inactive; nt = not tested or not shown. Shown are actives, neighbours in structure and some others; about 3.5% of the full set was active somewhere.

SMILES	RGS4 block	MrgX1 agonist	MrgX1 allo act	MrgX1 antagonist	RGS4 pot	RGS4 inh valid	RGS4 uninduced	M3R basal Ca ctr
O=C1c2[nH]nc(-c3ccccc3O)c2C(c2cccc(Cl)c2)N1Cc1ccco1 (stereo not given)	8.08	i	i	i	i	25.0%	i	i
CSc1nnc(-c2cc(Br)ccc2N=Cc2c(C)[nH]n(-c3ccccc3)c2=O)c(=O)[nH]1	i	i	i	i	i	nt	nt	nt
Cc1cc(C)c(OCC(=O)Nc2ccc(NC(=O)c3ccco3)cc2)c([N+](=O)[O-])c1	nt	i	i	i	nt	nt	nt	nt
Nc1nc(F)nc2c1ncn2[C@@H]1O[C@H](CO)[C@@H](O)[C@H]1O	10.9	i	i	i	i	51.5%	30.5%	i
Cn1c(CCNC(=O)c2ccco2)nc2cc(NS(=O)(=O)c3ccccc3)ccc21	i	i	i	i	i	nt	nt	nt
CC(=O)c1ccc(NC(=O)Oc2ccccc2)cc1	i	i	i	i	i	nt	nt	nt
Cc1ccc(-c2cc(-c3ccc(F)cc3)c(C#N)c(N)n2)o1	i	27	i	i	i	i	i	i
CN(C)CCCN(C(=O)c1ccc(S(=O)(=O)N2CCc3ccccc3C2)cc1)c1nc2ccc(F)cc2s1	i	i	i	i	i	nt	nt	nt
O=C1NC(=S)S/C1=C\c1coc2ccc(O)cc2c1=O	6.3	i	i	i	i	26%	65%	i
O=C(c1ccc([N+](=O)[O-])o1)N1CCN(c2nc3c(F)cc(F)cc3s2)CC1	i	i	i	i	i	nt	nt	nt
Cc1cccc(Nc2nc(N3CCCC3)nc(N3CCCC3)n2)c1	i	i	i	i	i	i	i	i
O=C(CSc1nnc(SCc2cccc3ccccc23)s1)N/N=C/c1c[nH]c2ccccc12	4.71	i	i	i	i	20.0%	i	i
O=C(N/N=C/c1cc2cc3c(cc2nc1Cl)OCO3)c1ccncc1	7.83	i	i	i	i	i	i	i
COc1ccc(C(=O)Nc2cccc3cccnc23)cc1OC	4.9	i	i	i	i	i	i	i
CCc1ccc2c(Cl)c(C(=O)N/N=C/c3c[nH]c4ccccc34)sc2c1	4.78	i	i	i	i	17.5%	39.5%	8.5%
Cc1cc(=O)oc2c3c(cc(OCC(=O)N[C@@H](Cc4ccccc4)C(=O)O)c12)OC(C)(C)CC3	i	i	i	i	i	nt	nt	nt
O=C(NCCS(=O)(=O)N1CCN(c2ccc(F)cc2)CC1)c1ccco1	i	i	i	i	i	nt	nt	nt
COc1ccc(Cl)cc1N1C(=O)c2cccnc2C1=O	i	i	i	i	i	nt	nt	nt
O=C(Nc1ccc(S(=O)(=O)NCc2ccco2)cc1)c1ccc(F)cc1	i	i	i	i	i	nt	nt	nt
Cc1cccc(CN2CCC(Oc3ccc(C(=O)N4CCCCC4)cc3)CC2)c1	i	i	i	i	i	nt	nt	nt
CN1CCN(C(=O)/C=C/c2ccc([N+](=O)[O-])o2)CC1	i	nt	nt	nt	i	nt	nt	nt
CCCSc1nc2c(c(=O)[nH]c(=O)n2C)n1Cc1ccccc1	i	i	i	i	i	nt	nt	nt
Cc1nnc(C)n1/N=C/c1ccc(-c2ccccc2Cl)o1	i	i	i	i	i	nt	nt	nt
CCCCC(NC(=O)COc1cc2c(c3oc(=O)cc(C)c13)CCC(C)(C)O2)C(=O)O (stereo not given)	5.66	i	i	i	i	i	i	i
COc1ccc(/C=C/C(=O)Nc2cccnc2Cl)cc1	i	i	i	i	i	nt	nt	nt
SMILES	RGS4 block	MrgX1 agonist	MrgX1 allo act	MrgX1 antagonist	RGS4 pot	RGS4 inh valid	RGS4 uninduced	M3R basal Ca ctr
CC1C(=O)N2CCCc3cc(NC(=O)C(=O)NCc4cccnc4)cc1c32 (stereo not given)	i	i	i	i	i	nt	nt	nt
S=c1[nH]nc(-c2ccncc2)n1/N=C/c1cn(-c2ccccc2)nc1-c1ccc(Cl)cc1	i	i	i	i	i	i	i	i
COc1ccc(O)c(-c2cc(-c3ccccc3[N+](=O)[O-])[nH]n2)c1	6.4	i	i	i	i	9.5%	i	i
CCCCNC(=O)c1oc2ccc(S(=O)(=O)N3CCCC3)cc2c1C	i	i	i	i	i	nt	nt	nt
CCC1(CC)Cc2ccccc2-c2nc(NCCCO)[nH]c(=O)c21	37	i	i	i	i	71%	53%	7.5%
COc1ccc(OC)c(NC(=O)CCCSc2ccccc2)c1	i	i	i	i	i	nt	nt	nt
Cc1ccccc1OCC(=O)Nc1ccccc1N1CCC(C)CC1	i	i	i	i	i	nt	nt	nt
COc1ccc(C2=Nn3c(nnc3-c3ccccc3OC)SC2)cc1OC	8.2	i	i	i	i	20%	34%	i
c1ccc(Nc2nc(N3CCCCC3)nc(N3CCCCC3)n2)cc1	5.18	i	i	i	i	26.5%	i	i
Cn1c(=O)[nH]c(=O)c2c1nc([N+](=O)[O-])n2Cc1ccccc1	11.6	i	i	i	i	71.0%	42.0%	i
O=C(COC(=O)CCc1ccc(S(=O)(=O)N2CCOCC2)cc1)NCc1ccccc1Cl	i	i	i	i	i	nt	nt	nt
CCOC(=O)c1c(C)[nH]c(C(=O)CN2C(=O)NC(C)(c3ccc4ccccc4c3)C2=O)c1C (stereo not given)	5.7	i	i	i	i	9.0%	i	i
CC(C)OCCCNC(=O)c1cccc(NC(=O)c2ccccc2)c1	i	i	i	i	i	nt	nt	nt
COc1ccc(C(=O)/C=C/c2cc(C(=O)O)cc3c2OCOC3)c(O)c1	24	i	i	i	i	64%	70%	i
O=C(CCC(=O)c1cccs1)NCc1cccc(C(F)(F)F)c1	i	i	i	i	i	nt	nt	nt
O=C1/C(=C/c2ccco2)CCC1C1CCCC1 (stereo not given)	i	i	i	i	i	nt	nt	nt
COc1ccc(NC(=O)CSc2nnnn2C2CC3C=CC2C3)cc1 (stereo not given)	i	i	i	i	i	nt	nt	nt
